From ChEMBL document CHEMBL4184147, “Polyphenolic Phytochemicals in Cancer Prevention and Therapy: Bioavailability versus Bioefficacy” (J Med Chem, 2017)

Legend:
T47D [1] = assay: Cytotoxicity against human T47D cells assessed as cell viability at 16 uM after 48 hrs by MTT assay; assay type: functional; settings: read-out: Activity
[2] = Cytotoxicity against human MML1 cells assessed as decrease in cell viability after 48 hrs by MTT assay; assay type: functional, cell-based
U-87 MG [3] = assay: Cytotoxicity against human U87 cells assessed as cell viability at 16 uM after 48 hrs by MTT assay; assay type: functional, U-87MG ATCC; settings: read-out: Activity
[4] = Cmax in mouse at 10 mg/kg, iv by LC-MS/MS method; assay type: ADME, organism-based; parameters: dose 10 mg/kg, route intravenous; settings: in vivo
Procedure, shortened: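 Mouse iv dosing used polyphenol dissolved in DMSO:ethanol (2:1), with total injected volume never above 30 μL. Plasma levels were measured by previously described methods.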

[5] = Cytotoxicity against human MML1 cells assessed as cell viability at 16 uM after 48 hrs by MTT assay; assay type: functional; settings: read-out: Activity
SK-MEL-2 [6] = assay: Cytotoxicity against human SK-MEL-2 cells assessed as cell viability at 16 uM after 48 hrs by MTT assay; assay type: functional; settings: SK-MEL-2, 48 h, read-out: Activity
LN-229 [7] = assay: Cytotoxicity against human LN229 cells assessed as decrease in cell viability after 48 hrs by trypan blue exclusion and LDH release; settings: LN-229, 48 h
MDA-MB-231 [8] = assay: Cytotoxicity against human MDA-MB-231 cells assessed as decrease in cell viability after 48 hrs by trypan blue exclusion and LDH release; settings: MDA-MB-231, 48 h
COLO 201 [9] = assay: Cytotoxicity against human COLO201 cells assessed as decrease in cell viability after 48 hrs by trypan blue exclusion and LDH release; settings: COLO 201, 48 h
COLO 201 [10] = assay: Cytotoxicity against human COLO201 cells assessed as cell viability at 16 uM after 48 hrs by MTT assay; assay type: functional; settings: COLO 201, 48 h, read-out: Activity
HT-29 [11] = assay: Cytotoxicity against human HT-29 cells assessed as decrease in cell viability after 48 hrs by trypan blue exclusion and LDH release; settings: HT-29, 48 h
[12] = Displacement of [3H]resveratrol from Sprague-Dawley rat brain plasma membranes after 1 hr by beta counting method; assay type: cell membranes
A549 [13] = assay: Cytotoxicity against human A549 cells assessed as decrease in cell viability after 48 hrs by trypan blue exclusion and LDH release; settings: A549, 48 h
BXPC-3 [14] = assay: Cytotoxicity against human BxPC3 cells assessed as cell viability at 16 uM after 48 hrs by MTT assay; assay type: functional; settings: BXPC-3, 48 h, read-out: Activity
T47D [15] = assay: Cytotoxicity against human T47D cells assessed as decrease in cell viability after 48 hrs by trypan blue exclusion and LDH release
PANC-1 [16] = assay: Cytotoxicity against human PANC1 cells assessed as decrease in cell viability after 48 hrs by MTT assay; assay type: functional, cell-based; settings: PANC-1, 48 h
A549 [17] = assay: Cytotoxicity against human A549 cells assessed as cell viability at 16 uM after 48 hrs by MTT assay; assay type: functional; settings: A549, 48 h, read-out: Activity
LN-229 [18] = assay: Cytotoxicity against human LN229 cells assessed as cell viability at 16 uM after 48 hrs by MTT assay; assay type: functional; settings: LN-229, 48 h, read-out: Activity
BXPC-3 [19] = assay: Cytotoxicity against human BxPC3 cells assessed as decrease in cell viability after 48 hrs by MTT assay; assay type: functional, cell-based; settings: BXPC-3, 48 h
NCI-H460 [20] = assay: Cytotoxicity against human NCI-H460 cells assessed as decrease in cell viability after 48 hrs by MTT assay; assay type: functional, cell-based; settings: NCI-H460, 48 h
[21] = Tmax in mouse at 100 mg/kg, po by HPLC method; assay type: ADME, organism-based; settings: in vivo
Procedure, shortened: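 Given orally in a self-microemulsifying delivery system (60% surfactant, emulsifier OP:Cremophor EL 1:1; 30% PEG 400 cosurfactant; 10% ethyl oleate oil), total volume no more than 100 μL. Plasma levels measured by previously described methods.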

[22] = Plasma concentration in mouse at 10 mg/kg, iv at 60 mins by LC-MS/MS method; assay type: ADME, organism-based
Procedure, shortened: (§1)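 For IV dosing, compound dissolved in DMSO:ethanol (2:1), total volume no more than 30 μL. For oral dosing, compound given in a self-microemulsifying delivery system (60% surfactant, emulsifier OP:Cremophor EL 1:1; 30% PEG 400; 10% ethyl oleate), total volume no more than 100 μL. Plasma levels measured by previously described methods.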

NCI-H460 [23] = assay: Cytotoxicity against human NCI-H460 cells assessed as cell viability at 16 uM after 48 hrs by MTT assay; assay type: functional; settings: NCI-H460, 48 h, read-out: Activity
PANC-1 [24] = assay: Cytotoxicity against human PANC1 cells assessed as cell viability at 16 uM after 48 hrs by MTT assay; assay type: functional; settings: PANC-1, 48 h, read-out: Activity
U-87 MG [25] = assay: Cytotoxicity against human U87 cells assessed as decrease in cell viability after 48 hrs by trypan blue exclusion and LDH release
SK-MEL-2 [26] = assay: Cytotoxicity against human SK-MEL-2 cells assessed as decrease in cell viability after 48 hrs by MTT assay; assay type: functional, cell-based; settings: SK-MEL-2, 48 h
HT-29 [27] = assay: Cytotoxicity against human HT-29 cells assessed as cell viability at 16 uM after 48 hrs by MTT assay; assay type: functional; settings: HT-29, 48 h, read-out: Activity
MDA-MB-231 [28] = assay: Cytotoxicity against human MDA-MB-231 cells assessed as cell viability at 16 uM after 48 hrs by MTT assay; assay type: functional; settings: MDA-MB-231, 48 h, read-out: Activity
[29] = Tmax in mouse at 10 mg/kg, iv by LC-MS/MS method; assay type: ADME, organism-based; settings: in vivo; procedure, shortened: as §1
[30] = Cmax in mouse at 100 mg/kg, po by HPLC method; assay type: ADME, organism-based; parameters: dose 100 mg/kg, route oral; settings: in vivo
Procedure, shortened: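 For oral dosing, polyphenol was dissolved in a self-microemulsifying delivery system: 60% surfactant (emulsifier OP:Cremophor EL 1:1), 30% cosurfactant (PEG 400) and 10% oil (ethyl oleate). Total volume given was never above 100 μL. Plasma levels were quantified by previously described methods.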

Lipid bilayer = assay: Induction of DOPC/n-decane bilayer property changes assessed as concentration required to double gramicidin-induced quencher influx rate by […]
[31] = Plasma concentration in mouse at 100 mg/kg, po at 60 mins by LC-MS/MS method; assay type: ADME, organism-based; procedure, shortened: as §1
[32] = Cytotoxicity against human MML1 cells assessed as cell viability at 18 uM after 48 hrs by MTT assay; assay type: functional; settings: read-out: Activity
A549 [33] = assay: Cytotoxicity against human A549 cells assessed as cell viability at 18 uM after 48 hrs by MTT assay; assay type: functional; settings: A549, 48 h, read-out: Activity
LN-229 [34] = assay: Cytotoxicity against human LN229 cells assessed as cell viability at 18 uM after 48 hrs by MTT assay; assay type: functional; settings: LN-229, 48 h, read-out: Activity
MDA-MB-231 [35] = assay: Cytotoxicity against human MDA-MB-231 cells assessed as cell viability at 18 uM after 48 hrs by MTT assay; assay type: functional; settings: MDA-MB-231, 48 h, read-out: Activity
PANC-1 [36] = assay: Cytotoxicity against human PANC1 cells assessed as cell viability at 18 uM after 48 hrs by MTT assay; assay type: functional; settings: PANC-1, 48 h, read-out: Activity
SK-MEL-2 [37] = assay: Cytotoxicity against human SK-MEL-2 cells assessed as cell viability at 18 uM after 48 hrs by MTT assay; assay type: functional; settings: SK-MEL-2, 48 h, read-out: Activity
COLO 201 [38] = assay: Cytotoxicity against human COLO201 cells assessed as cell viability at 18 uM after 48 hrs by MTT assay; assay type: functional; settings: COLO 201, 48 h, read-out: Activity
T47D [39] = assay: Cytotoxicity against human T47D cells assessed as cell viability at 18 uM after 48 hrs by MTT assay; assay type: functional; settings: read-out: Activity
HT-29 [40] = assay: Cytotoxicity against human HT-29 cells assessed as cell viability at 18 uM after 48 hrs by MTT assay; assay type: functional; settings: HT-29, 48 h, read-out: Activity
NCI-H460 [41] = assay: Cytotoxicity against human NCI-H460 cells assessed as cell viability at 18 uM after 48 hrs by MTT assay; assay type: functional; settings: NCI-H460, 48 h, read-out: Activity
U-87 MG [42] = assay: Cytotoxicity against human U87 cells assessed as cell viability at 18 uM after 48 hrs by MTT assay; assay type: functional, U-87MG ATCC; settings: read-out: Activity
BXPC-3 [43] = assay: Cytotoxicity against human BxPC3 cells assessed as cell viability at 18 uM after 48 hrs by MTT assay; assay type: functional; settings: BXPC-3, 48 h, read-out: Activity

Oc1ccc(/C=C/c2cc(O)cc(O)c2)cc1 [RESVERATROL]
viability at 16 µM (T47D [1]): 99%
IC50 [2]: 12 µM
viability at 16 µM (U-87 MG [3]): 99%
Cmax [4]: 32 µM
viability at 16 µM [5]: 94%
viability at 16 µM (SK-MEL-2 [6]): 95%
IC50 (LN-229 [7]): 11 µM
IC50 (MDA-MB-231 [8]): 15 µM
IC50 (COLO 201 [9]): 37 µM
viability at 16 µM (COLO 201 [10]): 96%
IC50 (HT-29 [11]): 27 µM
Ki [12]: 0.102 µM
IC50 (A549 [13]): 16 µM
viability at 16 µM (BXPC-3 [14]): 98%
IC50 (T47D [15]): 25 µM
IC50 (PANC-1 [16]): 39 µM
viability at 16 µM (A549 [17]): 93%
viability at 16 µM (LN-229 [18]): 102%
IC50 (BXPC-3 [19]): 14 µM
IC50 (NCI-H460 [20]): 12 µM
Tmax [21]: 10 min
concentration at 1 h [22]: < 1 µM
viability at 16 µM (NCI-H460 [23]): 94%
viability at 16 µM (PANC-1 [24]): 105%
IC50 (U-87 MG [25]): 20 µM
IC50 (SK-MEL-2 [26]): 14 µM
viability at 16 µM (HT-29 [27]): 98%
viability at 16 µM (MDA-MB-231 [28]): 95%
Tmax [29]: 5 min
Cmax [30]: 11 µM
Activity (Lipid bilayer): 11.3 µM
concentration at 1 h [31]: < 1 µM

O=c1c(-c2ccc(O)cc2)coc2cc(O)cc(O)c12 [GENISTEIN]
viability at 18 µM [32]: 104%
viability at 18 µM (A549 [33]): 107%
IC50 [2]: 42 µM
viability at 18 µM (LN-229 [34]): 100%
viability at 18 µM (MDA-MB-231 [35]): 91%
Cmax [4]: 35 µM
IC50 (LN-229 [7]): 44 µM
viability at 18 µM (PANC-1 [36]): 99%
IC50 (MDA-MB-231 [8]): 43 µM
IC50 (COLO 201 [9]): 73 µM
IC50 (HT-29 [11]): 50 µM
viability at 18 µM (SK-MEL-2 [37]): 105%
IC50 (A549 [13]): 64 µM
IC50 (T47D [15]): 48 µM
viability at 18 µM (COLO 201 [38]): 100%
IC50 (PANC-1 [16]): 87 µM
viability at 18 µM (T47D [39]): 93%
IC50 (BXPC-3 [19]): 79 µM
IC50 (NCI-H460 [20]): 47 µM
viability at 18 µM (HT-29 [40]): 104%
Tmax [21]: 10 min
viability at 18 µM (NCI-H460 [41]): 102%
concentration at 1 h [22]: < 1 µM
viability at 18 µM (U-87 MG [42]): 98%
IC50 (U-87 MG [25]): 55 µM
IC50 (SK-MEL-2 [26]): 36 µM
Tmax [29]: 5 min
Cmax [30]: 17 µM
Activity (Lipid bilayer): 26.7 µM
concentration at 1 h [31]: < 1 µM
viability at 18 µM (BXPC-3 [43]): 96%
